# Tests used:
# Mus musculus [1] = assay: Antiandrogenic activity in ICR mouse assessed as reduction of ventral prostate weight at 100 mg/kg, po qd administered for 7 days relative to control; assay type: functional, Prostate gland; design: scale not given: the % may be the effect or the level left
# Outline: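 Male ICR mice, 8 weeks old, n=8, dosed orally for seven days with vehicle and castrated groups. Prostate weighed the day after the last dose. % reduction = treated-group weight decrease ÷ castrated-group decrease × 100.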
# [2] = Antitumor activity against human JDCaP cells expressing wild type AR xenografted in testosterone propionate-challenged castrated BALB/c nude mouse assessed as decrease in tumor volume at 20 mg/kg, po bid administered for 29 days measured on day 28 (reference value: 1736.6 +/- 486.2 mm3); assay type: functional
# Outline: (§1)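 JDCaP tumours in nude mice (n=7) castrated the day after grouping. Testosterone propionate 0.2 mg/kg sc once daily for 29 days. Oral drug or 0.5% methylcellulose vehicle for the same period. Tumour volume measured weekly. T/C = volume increase vs testosterone-treated vehicle control × 100.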
# [3] = Antitumor activity against human LNCaP-FGC cells expressing androgen receptor W741C/[…] mutant xenografted in castrated BALB/c nude mouse assessed as effect on tumor volume at 20 mg/kg, po qd administered for 29 days measured on day 28 relative to control; assay type: functional, LNCaP-Clone-FGC
# Outline: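 LNCaP-cxD2 flank xenografts in BALB/c nude mice, grouped at ~200 mm3 (n=7) and castrated next day. Oral dosing for 29 days, vehicle 0.5% methylcellulose. Weekly caliper volumes. T/C = tumour volume increase vs castration (vehicle) group × 100.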
# [4] = Antitumor activity against human JDCaP cells expressing wild type AR xenografted in testosterone propionate-challenged castrated BALB/c nude mouse assessed as decrease in tumor volume at 20 mg/kg, po qd administered for 29 days measured on day 28 relative to control; assay type: functional; outline: as §1
# Mus musculus [5] = assay: Toxicity in BALB/c mouse assessed as body weight at 20 mg/kg, po qd administered for 29 days measured on day 28 (reference value: 17.6 +/- 0.4g); assay type: organism-based; design: dose 20 mg/kg, route oral; conditions: in vivo, 696 h
# [6] = Antitumor activity against human LNCaP-FGC cells expressing androgen receptor W741C/[…] mutant xenografted in castrated BALB/c nude mouse assessed as effect on tumor volume at 20 mg/kg, po qd administered for 29 days measured on day 28 (reference value: 402 +/- 47.7 mm3); assay type: functional, LNCaP-Clone-FGC
# [7] = Antitumor activity against human LNCaP-FGC cells expressing androgen receptor W741C/[…] mutant xenografted in castrated BALB/c nude mouse assessed as decrease in prostate specific antigen level in plasma at 20 mg/kg, po qd administered for 29 days measured on day 28 (reference value: 35.8 +/- 10.7 ng/mL); assay type: functional, LNCaP-Clone-FGC
# Outline: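 LNCaP-cxD2 flank xenografts in castrated BALB/c nude mice (n=7), grouped at ~200 mm3. Oral dosing for 29 days from castration, vehicle 0.5% methylcellulose. Blood taken at study end for plasma PSA.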
# Mus musculus [8] = assay: Antiandrogenic activity in ICR mouse assessed as reduction of ventral prostate weight at 7.5 mg/kg, po bid administered for 7 days relative to control; assay type: functional, Prostate gland; design: scale not given: the % may be the effect or the level left
# Outline: (§2)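 8-week-old male ICR mice, intact, dosed orally for seven days; n = 8 per group. Ventral prostate weighed the day after the last dose. Reduction = decrease in test group ÷ decrease in castrated group × 100. Controls are vehicle-treated mice. Significance by Williams test or unpaired Student's test versus control.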
# Androgen receptor [9] = target: T1, Androgen receptor (Homo sapiens, UniProt P10275); assay: Displacement of [17-alpha-methyl-3H]-mibolerone from human androgen receptor expressed in HEK293 derived FreeStyle293F cells after 3 hrs; assay type: cell-based
# T1 sequence (P10275 whole entry): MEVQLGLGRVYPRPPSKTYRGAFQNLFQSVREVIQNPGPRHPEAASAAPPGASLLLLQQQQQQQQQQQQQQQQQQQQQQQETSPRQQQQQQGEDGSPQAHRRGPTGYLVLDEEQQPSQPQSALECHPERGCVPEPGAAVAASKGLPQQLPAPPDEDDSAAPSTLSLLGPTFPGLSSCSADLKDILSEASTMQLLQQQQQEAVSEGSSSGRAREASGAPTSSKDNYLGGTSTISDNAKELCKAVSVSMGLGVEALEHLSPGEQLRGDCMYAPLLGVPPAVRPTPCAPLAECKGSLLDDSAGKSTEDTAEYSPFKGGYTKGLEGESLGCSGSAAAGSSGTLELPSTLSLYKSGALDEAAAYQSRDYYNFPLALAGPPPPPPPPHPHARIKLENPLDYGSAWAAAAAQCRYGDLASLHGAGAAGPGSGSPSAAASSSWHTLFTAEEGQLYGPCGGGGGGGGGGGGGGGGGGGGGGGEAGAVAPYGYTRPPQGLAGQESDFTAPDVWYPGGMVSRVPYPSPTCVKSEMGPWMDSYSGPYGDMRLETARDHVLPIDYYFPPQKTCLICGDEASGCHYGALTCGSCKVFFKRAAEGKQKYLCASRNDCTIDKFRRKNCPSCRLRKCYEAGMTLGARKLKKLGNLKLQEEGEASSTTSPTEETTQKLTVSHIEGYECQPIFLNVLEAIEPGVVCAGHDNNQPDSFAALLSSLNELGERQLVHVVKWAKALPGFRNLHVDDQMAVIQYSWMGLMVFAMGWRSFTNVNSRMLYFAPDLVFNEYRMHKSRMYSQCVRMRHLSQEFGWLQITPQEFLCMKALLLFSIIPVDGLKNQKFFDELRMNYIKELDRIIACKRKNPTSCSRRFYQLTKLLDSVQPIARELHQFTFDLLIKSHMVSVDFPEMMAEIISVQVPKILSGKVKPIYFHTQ
# Androgen receptor [10] = target: T2, Androgen receptor (Homo sapiens, UniProt P10275, T878A); assay: Antagonist activity at human androgen receptor T877A mutant expressed in COS7 cells assessed as inhibition of DHT-induced luciferase activity after 24 hrs by reporter gene assay; assay type: functional, cell-based, COS-7
# Mus musculus [11] = assay: Antiandrogenic activity in ICR mouse assessed as ventral prostate weight at 25 mg/kg, po bid administered for 7 days (reference value: 14.6 +/- […]); assay type: functional, Prostate gland; outline: as §2
# Androgen receptor [12] = target: T1, Androgen receptor; assay: Agonist activity at human androgen receptor expressed in COS7 cells assessed as luciferase activity after 24 hrs by reporter gene assay; assay type: functional, cell-based, COS-7
# [13] = Antitumor activity against human LNCaP-FGC cells expressing androgen receptor W741C/[…] mutant xenografted in castrated BALB/c nude mouse assessed as decrease in prostate specific antigen level in plasma at 25 mg/kg, po bid administered for 29 days measured on day 28 (reference value: 35.8 +/- 10.7 ng/mL); assay type: functional, LNCaP-Clone-FGC
# [14] = Solubility in aqueous buffer solution at pH 6.8; assay type: physicochemical
# Outline: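 DMSO stock added to aqueous buffer at pH 6.8 and incubated. Precipitate removed by filtration; filtrate concentration measured by HPLC.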
# Mus musculus [15] = assay: Antiandrogenic activity in ICR mouse assessed as reduction of ventral prostate weight at 2.5 mg/kg, po bid administered for 7 days relative to control; assay type: functional, Prostate gland; design: scale not given: the % may be the effect or the level left; outline: as §2
# [16] = Antitumor activity against human JDCaP cells expressing wild type AR xenografted in testosterone propionate-challenged castrated BALB/c nude mouse assessed as decrease in tumor volume at 6.25 mg/kg, po bid administered for 29 days measured on day 28 (reference value: 681.8 +/- 75 mm3); assay type: functional
# Outline: (§3)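 Nude mice carrying JDCaP tumours, n = 7 per group, castrated and given s.c. testosterone propionate 0.2 mg/kg once daily for 29 days. Oral twice-daily dosing in 0.5% methylcellulose over the same period; controls get vehicle plus TP. Tumour volume measured weekly. T/C = increase in tumour volume versus control × 100.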
# [17] = Antitumor activity against human LNCaP-FGC cells expressing androgen receptor W741C/[…] mutant xenografted in castrated BALB/c nude mouse assessed as effect on tumor volume at 25 mg/kg, po bid administered for 29 days measured on day 28 relative to control; assay type: functional, LNCaP-Clone-FGC
# Androgen receptor [18] = target: T2, Androgen receptor; assay: Agonist activity at human androgen receptor T877A mutant expressed in COS7 cells assessed as luciferase activity after 24 hrs by reporter gene assay; assay type: functional, cell-based, COS-7
# Mus musculus [19] = assay: Antiandrogenic activity in ICR mouse assessed as ventral prostate weight at 2.5 mg/kg, po bid administered for 7 days (reference value: 14.6 +/- […]); assay type: functional, Prostate gland; outline: as §2
# [20] = Mean residence time in mouse at 5 mg/kg, po; assay type: ADME, organism-based; design: dose 5 mg/kg, route oral; conditions: in vivo
# Outline: (§4)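 Mice given a single oral 5 mg/kg dose; n = 3. AUC, bioavailability (F) and mean residence time derived from plasma exposure.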
# Androgen receptor [21] = target: T2, Androgen receptor; assay: Displacement of [17-alpha-methyl-3H]-mibolerone from human androgen receptor T877A mutant expressed in HEK293 derived FreeStyle293F cells after 3 hrs; assay type: cell-based
# Mus musculus [22] = assay: Toxicity in BALB/c mouse assessed as body weight at 25 mg/kg, po bid administered for 29 days measured on day 28 (reference value: 17.6 +/- 0.4g); assay type: organism-based; design: dose 25 mg/kg, route oral; conditions: in vivo, 696 h
# [23] = Oral bioavailability in mouse at 5 mg/kg; assay type: ADME, organism-based; conditions: in vivo; outline: as §4
# Androgen receptor [24] = target: T1, Androgen receptor; assay: Antagonist activity at human androgen receptor expressed in COS7 cells assessed as inhibition of DHT-induced luciferase activity after 24 hrs by reporter gene assay; assay type: functional, cell-based, COS-7
# [25] = Antitumor activity against human JDCaP cells expressing wild type AR xenografted in testosterone propionate-challenged castrated BALB/c nude mouse assessed as decrease in tumor volume at 3.125 mg/kg, po bid administered for 29 days measured on day 28 (reference value: 681.8 +/- 75 mm3); assay type: functional; outline: as §3
# Androgen receptor [26] = target: T3, Androgen receptor (Homo sapiens, UniProt P10275, W742C); assay: Antagonist activity at human androgen receptor W741C mutant expressed in COS7 cells assessed as inhibition of DHT-induced luciferase activity after 24 hrs by reporter gene assay; assay type: functional, cell-based, COS-7
# Mus musculus [27] = assay: Antiandrogenic activity in ICR mouse assessed as ventral prostate weight at 7.5 mg/kg, po bid administered for 7 days (reference value: 14.6 +/- […]); assay type: functional, Prostate gland; outline: as §2
# Mus musculus [28] = assay: Antiandrogenic activity in ICR mouse assessed as reduction of ventral prostate weight at 25 mg/kg, po bid administered for 7 days relative to control; assay type: functional, Prostate gland; design: scale not given: the % may be the effect or the level left; outline: as §2
# [29] = Antitumor activity against human JDCaP cells expressing wild type AR xenografted in testosterone propionate-challenged castrated BALB/c nude mouse assessed as decrease in tumor volume at 6.25 mg/kg, po bid administered for 29 days measured on day 28 relative to control; assay type: functional; outline: as §3
# [30] = Antitumor activity against human JDCaP cells expressing wild type AR xenografted in testosterone propionate-challenged castrated BALB/c nude mouse assessed as decrease in tumor volume at 3.125 mg/kg, po bid administered for 29 days measured on day 28 relative to control; assay type: functional; outline: as §3
# [31] = Antitumor activity against human LNCaP-FGC cells expressing androgen receptor W741C/[…] mutant xenografted in castrated BALB/c nude mouse assessed as effect on tumor volume at 25 mg/kg, po bid administered for 29 days measured on day 28 (reference value: 402 +/- 47.7 mm3); assay type: functional, LNCaP-Clone-FGC
# [32] = AUC in mouse at 5 mg/kg, po; assay type: ADME, organism-based; design: dose 5 mg/kg, route oral; conditions: plasma; outline: as §4
# Androgen receptor [33] = target: T3, Androgen receptor; assay: Agonist activity at human androgen receptor W741C mutant expressed in COS7 cells assessed as luciferase activity after 24 hrs by reporter gene assay; assay type: functional, cell-based, COS-7
# T2 sequence (P10275 whole entry T878A): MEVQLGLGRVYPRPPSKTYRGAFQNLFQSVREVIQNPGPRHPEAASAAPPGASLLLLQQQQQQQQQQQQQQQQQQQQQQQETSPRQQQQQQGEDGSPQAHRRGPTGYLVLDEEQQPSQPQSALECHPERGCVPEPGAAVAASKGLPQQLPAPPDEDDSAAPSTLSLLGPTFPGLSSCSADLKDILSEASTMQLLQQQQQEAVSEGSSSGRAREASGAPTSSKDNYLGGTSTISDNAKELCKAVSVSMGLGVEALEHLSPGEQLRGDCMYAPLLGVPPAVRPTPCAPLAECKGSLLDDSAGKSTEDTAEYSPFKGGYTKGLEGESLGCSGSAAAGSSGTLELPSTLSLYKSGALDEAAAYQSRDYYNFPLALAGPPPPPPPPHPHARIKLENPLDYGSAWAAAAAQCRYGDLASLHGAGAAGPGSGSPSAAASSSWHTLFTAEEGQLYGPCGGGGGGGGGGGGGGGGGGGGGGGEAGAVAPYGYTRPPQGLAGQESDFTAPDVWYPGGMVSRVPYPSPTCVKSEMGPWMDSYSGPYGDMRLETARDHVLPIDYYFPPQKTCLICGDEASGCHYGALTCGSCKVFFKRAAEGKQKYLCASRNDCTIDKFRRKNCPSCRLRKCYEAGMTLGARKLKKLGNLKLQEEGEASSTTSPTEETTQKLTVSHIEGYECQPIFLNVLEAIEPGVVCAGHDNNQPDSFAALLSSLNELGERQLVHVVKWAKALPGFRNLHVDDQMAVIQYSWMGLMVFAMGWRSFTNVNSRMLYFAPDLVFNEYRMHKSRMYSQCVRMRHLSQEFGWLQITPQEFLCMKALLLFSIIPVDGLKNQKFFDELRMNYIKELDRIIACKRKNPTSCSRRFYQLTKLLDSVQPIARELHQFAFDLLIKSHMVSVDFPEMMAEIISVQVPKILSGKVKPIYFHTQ
# T3 sequence (P10275 whole entry W742C): as the sequence (P10275 whole entry T878A) above, with W742C, A878T counted along it
structure (smiles),measurement,setting,value
CC(O)(CS(=O)(=O)c1ccc(F)cc1)C(=O)Nc1ccc(C#N)c(C(F)(F)F)c1 (stereo not drawn) [BICALUTAMIDE],Activity,Mus musculus [1],40%
same,Activity,[2],212.2 mm3
same,T/C,[3],137.9%
same,T/C,[4],-70.2%
same,Activity,Mus musculus [5],17.9 g
same,Activity,[6],461.5 mm3
same,Activity,[7],38.5 ng/mL
Cc1c(C#N)c(-c2ccc(C#N)cc2)c(C)n1Cc1cnc(Cl)c(CO)c1,Activity,Mus musculus [8],31%
same,IC50,Androgen receptor [9],37 nM
same,IC50,Androgen receptor [10],110 nM
same,Activity,Mus musculus [11],8.9 mg
same,EC50,Androgen receptor [12],> 10000 nM
same,Activity,[13],1 ng/mL
same,solubility,[14],15 µg/mL
same,Activity,Mus musculus [15],16%
same,Activity,[16],94.8 mm3
same,T/C,[17],15.8%
same,EC50,Androgen receptor [18],> 10000 nM
same,Activity,Mus musculus [19],13.4 mg
same,MRT,[20],4.85 h
same,IC50,Androgen receptor [21],100 nM
same,Activity,Mus musculus [22],22.9 g
same,bioavailability,[23],104%
same,IC50,Androgen receptor [24],25 nM
same,Activity,[25],88.4 mm3
same,IC50,Androgen receptor [26],280 nM
same,Activity,Mus musculus [27],12.2 mg
same,Activity,Mus musculus [28],74%
same,T/C,[29],-44.8%
same,T/C,[30],-44.7%
same,Activity,[31],269.3 mm3
same,AUC,[32],19200 ng·h/mL
same,EC50,Androgen receptor [33],> 10000 nM

# From ChEMBL document CHEMBL1932924, “Design, synthesis, and biological evaluation of 4-phenylpyrrole derivatives as novel androgen receptor antagonists” (Bioorg Med Chem, 2012)
